This passage reports cytotoxicity results from ChEMBL document CHEMBL4513216, “Probing the Open Global Health Chemical Diversity Library for Multistage-Active Starting Points for Next-Generation Antimalarials” (ACS Infect Dis, 2020).

The nature of this series: Toxicity liver stage against HepG2, at 10uM. It counts as cell-based. Details: test concentration 10 uM, cell line HepG2-A16-CD81EGFP. The settings on record: human, HepG2-A16-CD81EGFP cells; read-out: INHIBITION
The method in brief: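 Uninfected HepG2-A16-CD81EGFP cells, 3 × 10^3 per well, 1536-well, plated on prespotted compound at 10 μM final, parasite-free screening media added to match infected plates; puromycin 10 μM positive, DMSO 0.5% negative; run in parallel with 48 h PbLuc assay at 37 °C, 5% CO2; viability by CellTiter-Glo luminescence, normalized to controls.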
In the case of `O=C(CN1CCN(C(=O)c2ccccc2)CC1)Nc1ccc(Br)cn1`, the cytotoxicity at 10 µM amounted to 14.1%. The figure for `CCN1Cc2cc(F)ccc2N(CC(O)C(F)(F)F)CCC1=O` (stereo unspecified) is -3.4%; for `CCOCC(=O)NCC(Cc1cccc(F)c1)n1cccc1` (stereo unspecified) it is -6.22%; for `Cn1c(C(F)(F)F)nn(CCNC(=O)Nc2ccccc2F)c1=O` it is -2.59%. The figure for `CN(c1ncc(C(=O)Nc2ccccc2)c(N)n1)C1CCCCC1` is -6.21%; for `NC(=O)C1CCN(c2nc3nccc(-c4cccnc4)c3c(=O)[nH]2)CC1` it is 12.1%. As to `Cc1ccc2c(ccn2CC(=O)NC[C@@H]2CCCN3CCCC[C@H]23)c1`, the cytotoxicity at 10 µM turned out to be 0.097%. For `CCn1nc(C)c2c1cnn2CCNS(=O)(=O)Cc1ccccc1` the value was 9.6%.

In the case of `COCCNc1ncc(-c2cc(C)no2)c(-c2ccco2)n1`, the cytotoxicity at 10 µM was found to be 13.4%.

Turning to `COc1ccc(CC2CN(Cc3cncn3C)CCO2)cc1` (stereo unspecified), the cytotoxicity at 10 µM was found to be 0.328%. With `O=C(O)COc1ccccc1CN1CCCC1c1cnccn1` (stereo unspecified), the cytotoxicity at 10 µM was 22%.

Take `O=C(CC1CCCCC1)N1CCC(c2ncc3c(n2)CCNC3)CC1`: the cytotoxicity at 10 µM is -8.21%.

On to `Cn1cc(CN2CC[C@H](O)[C@@H](n3ccc(=O)[nH]c3=O)CC2)cn1`, for which the cytotoxicity at 10 µM came out at 20.4%. For `O=C(C1CC1)N1CCCC(c2nc(O)cc(-c3ccncc3)n2)C1` (stereo unspecified) the value was 31.2%; for `Cc1noc2nc(C3CCN(Cc4ccccn4)CC3)cc(C(F)F)c12`, -13%; for `CCc1cc(O)nc(C2CCCN(Cc3ccncc3)C2)n1` (stereo unspecified), -7.05%. For `COCCn1cnc2c(F)cc(Br)cc2c1=O` the value was -0.62%; for `CNS(=O)(=O)CCCN1CCN(C(C#N)c2ccccc2)CC1` (stereo unspecified), 7.7%.

As for `COC(=O)CC1CCCCN1CC(=O)Nc1cc(F)ccc1F` (stereo unspecified), the cytotoxicity at 10 µM is 6.55%.

Consider `CC(c1ccccc1)N(C)C(=O)CN1CCN(c2cnccn2)CC1` (stereo unspecified), for which the cytotoxicity at 10 µM was 3.96%. As to `COc1cc2c(cc1CNC(=O)Cc1cc(C)on1)OC(C)C2` (stereo unspecified), the cytotoxicity at 10 µM came out at 5.38%. As to `Cc1nc(C)n(CC2CCCCN2CCCN2CCCC2=O)n1` (stereo unspecified), the cytotoxicity at 10 µM is -2.35%.

On to `CC(C)C(=O)N1CCN(Cc2csc(-c3ccccn3)n2)CC1`, for which the cytotoxicity at 10 µM was -5.71%. For `Cc1nc(C)n(CC2CCCN(Cc3nc(-c4ccco4)no3)C2)n1` (stereo unspecified) the value was -11.5%. For `CN(CCS(C)(=O)=O)C1CCCN(Cc2noc(C3CC3)n2)C1` (stereo unspecified) the value was 14.6%.

Turning to `CC(NCc1ccccn1)c1cc2c(cc1Br)OCCO2` (stereo unspecified), the cytotoxicity at 10 µM was 2.65%.

As for `CN(Cc1ccsc1)C(=O)Nc1ccc(=O)n(C)c1`, the cytotoxicity at 10 µM stood at 6.26%. The figure for `Cc1nn(C(C)C)c(C)c1S(=O)(=O)Nc1ccc(C(=O)O)cc1` is 15.2%.

Turning to `O=C(NCCCF)Nc1ccc2nc(N3CCOCC3)oc2c1`, the cytotoxicity at 10 µM was 2.77%. `CC(C)(C)c1nc(CC(=O)NC2CCN(C3CC3)C2)cs1` (stereo unspecified): the cytotoxicity at 10 µM is -9.25%. The figure for `CCC(Nc1nnnn1-c1ccccc1)C(=O)NC1CCSCC1` (stereo unspecified) is -16%; for `CCc1nn(C)c2[nH]nc(NC(=O)c3cccnc3OCC(C)C)c12` it is 3.94%.

Regarding `COc1ccc(C2CCCCCN2Cc2nnc(C)o2)cc1` (stereo unspecified), the cytotoxicity at 10 µM was -7.12%. For `Cc1nc(C)c(CC(=O)N2CCC(Oc3ccccc3)CC2)c(=O)[nH]1` the value was 1.98%; for `CN(Cc1cccs1)C(=O)CN(C)C1CCc2ccccc21` (stereo unspecified), 10.1%.

Consider `O=S(=O)(NCC1CCN(CCN2CCOCC2)C1)c1ccccc1F` (stereo unspecified), for which the cytotoxicity at 10 µM was -57.9%.

As for `CCSc1cncc(N2CCC(C(=O)Nc3ccccn3)CC2)n1`, the cytotoxicity at 10 µM was determined as 26.3%. The figure for `O=C(c1c2c(N3CCCC3)ncnc2n2ccccc12)N1CCCC1` is -70.7%; for `CC1c2ncc(COCC3CCOCC3)n2CCN1C(=O)c1ccco1` (stereo unspecified) it is -0.882%; for `Cc1ncc(-c2ccnc(N[C@@H](C)CO)n2)c(C2CCCCC2)n1` it is -20.7%. The figure for `CCN1CCCC(C)(C(=O)NCc2nccn2Cc2ccccc2)C1` (stereo unspecified) is 4.69%. Take `O=C(c1cnc(C2CC2)nc1)N1CCC(N2CCC(O)CC2)CC1`: the cytotoxicity at 10 µM was determined as 2.33%. The figure for `Cc1nn(C)cc1-c1ccnc(N2CCSCC2)n1` is 3.47%. For `CCOc1ccc(CN2CC[C@](C)(O)C(C)(C)C2)cn1` the value was 5.88%; for `CNC(=O)c1ccnc(N2CCCC(COc3cccc(C)c3)C2)c1` (stereo unspecified), 7.68%; for `CC(C)=CCCN1CCN(C)C2(CCC(=O)N(C)CC2)C1` (stereo unspecified), -54%.

As for `Cc1nccc(-c2cccc(-c3ccn(CC4CCNC4)n3)c2)n1` (stereo unspecified), the cytotoxicity at 10 µM amounted to 10.7%. In the case of `COCCC1(C(=O)O)CCCN(C(=O)c2cnc3c(c2)CCCC3)C1` (stereo unspecified), the cytotoxicity at 10 µM was -44.5%. For `O=c1cc(N2CCCC2)cnn1Cc1noc(C2CCCO2)n1` (stereo unspecified) the value was -59.8%; for `Cc1ccc(-c2ccnc(N(C)CC3CCCO3)n2)c(C)n1` (stereo unspecified), -2.59%. `O=S(=O)(c1c(Cl)nc2sccn12)N1CCC2(CCNCC2)C1`: the cytotoxicity at 10 µM came to 6.11%. For `O=C(O)[C@@H]1CN(Cc2nc3ncccn3n2)C[C@H]1c1cccc(F)c1` the value was -10.6%; for `CC(C)=CCC1(C(=O)O)CCCN(c2ccnc(C)n2)C1` (stereo unspecified), -0.842%; for `Cc1cnn(C2CCCN(C(=O)c3ccc(-n4cnnn4)cc3)C2)c1` (stereo unspecified), -4.57%.

Consider `Cc1cc(C)cc(C2(C(=O)NC(C)Cn3ccnc3)CC2)c1` (stereo unspecified), for which the cytotoxicity at 10 µM was -8.26%. For `Cc1cnc(NC(=O)c2ccc(-n3ncc(C#N)c3N)cc2)s1` the value was 5.88%. The figure for `CCOCc1ccc(CNC2=NCCCN2)cc1` is -51.5%; for `COCC1c2c(cnn2CC2CC2)CCN1Cc1cc(C)on1` (stereo unspecified) it is 5.5%. For `c1cncc(OC[C@@]23CCC[C@@H]2CN(CC2CCOCC2)C3)c1` the value was 7.66%; for `O=C1NCCN(CC2CC2)C12CCN(Cc1ccccc1)CC2`, -78.7%.

With `Fc1cnc(N2CCn3cc(CNc4ccccn4)nc3C2)nc1`, the cytotoxicity at 10 µM was -0.665%.

Turning to `O=C(NC1CC1)[C@@H]1C[C@@H]2CCN(Cc3ccccc3)C[C@@H]2O1`, the cytotoxicity at 10 µM is -65.8%. The figure for `CC(C)NC1CCc2c(ccc(=O)n2CC2CC2)C1` (stereo unspecified) is -76.5%.

With `CCc1cnc(N2CCC3(CC2)CN(c2cccnc2)C(=O)CO3)nc1`, the cytotoxicity at 10 µM is 7.18%. Consider `COc1ccc(CN2CC[C@H](O)[C@@H]2Cc2cnn(C)c2)cc1`, for which the cytotoxicity at 10 µM was -81.7%.

Consider `O=C(O)c1cc2c(nc1-c1ccoc1)CCN(CC1CCOC1)CC2` (stereo unspecified), for which the cytotoxicity at 10 µM was -81.9%. The figure for `COCCN1CCOCC12CCN(C(=O)c1ccncc1)CC2` is -71.9%. The figure for `Cc1nc(C2(O)CCCNCC2)sc1CCOc1ccc(F)cc1` (stereo unspecified) is -15.8%; for `Cn1cc(-c2cnc(N3CCOCC3)nc2)cc1C(=O)NCCC#N` it is -83.9%; for `Cc1ccc(CN2CCC3(CC2)CC(N2CCN(C)CC2)CO3)s1` (stereo unspecified) it is -94.6%. The figure for `CC(=O)Nc1c(C)noc1C=Cc1ccc(S(=O)(=O)NC2CC2)cc1` is 0.54%.
